Data as given in ChEMBL document CHEMBL1139369, “Discovery and structure-activity relationship of P1-P3 ketoamide derived macrocyclic inhibitors of hepatitis C virus NS3 protease” (J Med Chem, 2009).
Active and inactive are the calls of the source. The calls are words filed in the database; no cut-off is given here.

Key:
Hepatitis C virus = experiment: Antiviral activity against HCV by genotype 1 replicon based cellular assay; type: functional, Hepacivirus hominis
[1] = (§1) AUC (0 to 6 hrs) in rat at 10 mg/kg, po; type: ADME, organism-based, Plasma; design: time < 6 hr, dose 10 mg/kg, route oral; settings: plasma
In short: (§2)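 Rapid rat assay: oral dosing at 10 mg/kg in 0.4% HPMC. Blood drawn periodically and pooled; plasma AUC calculated over 0–6 h.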

[2] = Binding affinity to HCV NS3 protease; design: species or system Hepacivirus hominis
Rattus norvegicus = experiment: as §1; type: ADME, organism-based, Plasma; design: time < 6 hr, dose 10 mg/kg, route oral; settings: in vivo, 6 h; in short: as §2
[3] = Ratio of Ki for human neutrophil elastase to Ki for HCV NS3 protease
In short: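 Selectivity index: Ki* against human neutrophil elastase divided by Ki* against HCV NS3 protease, both from enzyme binding measurements.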

[4] = AUC (0 to 6 hrs) in rat at 5 mg/kg, po; type: ADME, organism-based; design: time < 6 hr, dose 5 mg/kg, route oral; settings: plasma
In short: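 Rapid rat plasma-level assay with oral dosing at 5 mg/kg in 0.4% HPMC; plasma exposure expressed as AUC.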

Compound	EC90 (Hepatitis C virus)	AUC(0-t) at 6 h [1]	Ki [2]	further results
C=CCNC(=O)C(=O)[C@@H]1CCCCCCCCC[C@H](NC(=O)N[C@H](CN2C(=O)CC(C)(C)CC2=O)C(C)(C)C)C(=O)N2CC3C([C@H]2C(=O)N1)C3(C)C (single isomer, unassigned)	20 nM	1.1 µM·h	2 nM	
CC(C)(C)OC(=O)[C@@H](NC(=O)N[C@H]1CCCCCCCCCC[C@@H](C(=O)C(N)=O)NC(=O)[C@@H]2[C@H]3[C@@H](CN2C1=O)C3(C)C)C(C)(C)C	400 nM		37 nM	
C=CCNC(=O)C(=O)[C@@H]1CCCCCCCCC[C@H](NC(=O)N[C@H](CN2C(=O)C3CCC(C3)C2=O)C(C)(C)C)C(=O)N2CC3C([C@H]2C(=O)N1)C3(C)C (single isomer, unassigned)	15 nM	0.31 µM·h	3 nM	
C=CCNC(=O)C(=O)[C@@H]1CCCCCCCCC[C@H](NC(=O)N[C@H](C(=O)C2CC2)C2CCCCC2)C(=O)N2C[C@@H]3[C@H]([C@H]2C(=O)N1)C3(C)C	280 nM		6 nM	Activity (Rattus norvegicus): Not Active
CC(C)(C)NC(=O)C(=O)[C@@H]1CCCCCCCCCC[C@H](NC(=O)OC(C)(C)C)C(=O)N2CC3C([C@H]2C(=O)N1)C3(C)C (single isomer, unassigned)			6000 nM	Activity (Hepatitis C virus; Hepacivirus hominis): inactive
CN(C[C@@H](NC(=O)N[C@H]1CCCCCCCCC[C@@H](C(=O)C(N)=O)NC(=O)[C@@H]2[C@H]3[C@@H](CN2C1=O)C3(C)C)C(C)(C)C)S(=O)(=O)c1cccs1	70 nM		2 nM	
CN(C[C@@H](NC(=O)N[C@H]1CCCCCCCCC[C@@H](C(=O)C(=O)NCC2CC2)NC(=O)[C@@H]2C3C(CN2C1=O)C3(C)C)C(C)(C)C)S(=O)(=O)c1cccs1 (single isomer, unassigned)		0.4 µM·h	21 nM	
CC(C)[C@H](NC(=O)N[C@H]1CCCCCCCCC[C@@H](C(=O)C(N)=O)NC(=O)[C@@H]2C3C(CN2C1=O)C3(C)C)C(=O)C1CC1 (single isomer, unassigned)	100 nM		11 nM	
C=CCNC(=O)C(=O)[C@@H]1CCCCCCCCC[C@H](NC(=O)N[C@H](CN2C(=O)c3ccccc3C2=O)C(C)(C)C)C(=O)N2CC3C([C@H]2C(=O)N1)C3(C)C (single isomer, unassigned)	100 nM	1.2 µM·h	16 nM	
CCNC(=O)C(=O)[C@@H]1CCCCCCCCC[C@H](NC(=O)N[C@H](CN(C)S(=O)(=O)c2cccs2)C(C)(C)C)C(=O)N2CC3C([C@H]2C(=O)N1)C3(C)C (single isomer, unassigned)			10 nM	
CN(C)C(=O)[C@@H](NC(=O)CNC(=O)C(=O)[C@@H]1CCCC/C=C/CCCC[C@H](NC(=O)OC(C)(C)C)C(=O)N2CC3C([C@H]2C(=O)N1)C3(C)C)c1ccccc1 (single isomer, unassigned)	300 nM		5 nM	Ratio Ki [3]: 1400
C=CCNC(=O)C(=O)[C@@H]1CCCCCCCCC[C@H](NC(=O)N[C@H](CN2Cc3sccc3S2(=O)=O)C(C)(C)C)C(=O)N2C[C@@H]3[C@H]([C@H]2C(=O)N1)C3(C)C	150 nM	0.84 µM·h	7 nM	
CC1(NC(=O)N[C@H]2CCCCCCCCCC[C@@H](C(=O)C(N)=O)NC(=O)[C@@H]3C4C(CN3C2=O)C4(C)C)CCCCC1 (single isomer, unassigned)	400 nM		36 nM	
C=CCNC(=O)C(=O)[C@@H]1CCCCCCCCC[C@H](NC(=O)N[C@H](CN2CCC(C)(C)CC2=O)C(C)(C)C)C(=O)N2C[C@@H]3[C@H]([C@H]2C(=O)N1)C3(C)C	20 nM	1.5 µM·h	2 nM	
CN(C[C@@H](NC(=O)N[C@H]1CCCCCCCCC[C@@H](C(=O)C(N)=O)NC(=O)[C@@H]2C3C(CN2C1=O)C3(C)C)C(C)(C)C)S(C)(=O)=O (single isomer, unassigned)	250 nM		3 nM	
C=CCNC(=O)C(=O)[C@@H]1CCCCCCCCC[C@H](NC(=O)N[C@H](CN2C(=O)CN(C)CC2=O)C(C)(C)C)C(=O)N2CC3C([C@H]2C(=O)N1)C3(C)C (single isomer, unassigned)	30 nM	0.28 µM·h	4 nM	
CN(C)C(=O)[C@@H](NC(=O)CNC(=O)C(=O)[C@@H]1CCCCCCCCCC[C@H](NC(=O)NC(C)(C)C)C(=O)N2C[C@@H]3[C@H]([C@H]2C(=O)N1)C3(C)C)c1ccccc1	1000 nM		6 nM	Ratio Ki [3]: 980
CN(C)C(=O)[C@@H](NC(=O)CNC(=O)C(=O)[C@@H]1CCCCCCCCCC[C@H](NC(=O)OC(C)(C)C)C(=O)N2CC3C([C@H]2C(=O)N1)C3(C)C)c1ccccc1 (single isomer, unassigned)	600 nM		6 nM	Ratio Ki [3]: 780
CC(C)(C)NC(=O)N[C@H]1CCCCCCCCCC[C@@H](C(=O)C(N)=O)NC(=O)[C@H]2[C@H]3[C@@H](CN2C1=O)C3(C)C	1000 nM		59 nM	
CC(C)(C)NC(=O)N[C@H](C(=O)N1CC2C([C@H]1C(=O)NC(CC1CCC1)C(=O)C(N)=O)C2(C)C)C(C)(C)C (single isomer, unassigned) [BOCEPREVIR]	350 nM		14 nM	Ratio Ki [3]: 2200
C=CCNC(=O)C(=O)[C@@H]1CCCCCCCCC[C@H](NC(=O)N[C@H](CN(C)S(=O)(=O)c2ccccn2)C(C)(C)C)C(=O)N2CC3C([C@H]2C(=O)N1)C3(C)C (single isomer, unassigned)	90 nM	0.84 µM·h	7 nM	
CC(C)(C)OC(=O)N[C@H]1CCCCCCCCCC[C@@H](C(=O)C(N)=O)NC(=O)[C@@H]2C3C(CN2C1=O)C3(C)C (single isomer, unassigned)	900 nM		59 nM	
CC1(C)C2CN3C(=O)[C@@H](NC(=O)N[C@H](C(=O)C4CC4)C4CCCCC4)CCCCCCCCC[C@@H](C(=O)C(N)=O)NC(=O)[C@@H]3C21 (single isomer, unassigned)	180 nM		11 nM	
CC(C)(C)OC(=O)N[C@H]1CCCCCCCCCC[C@@H](C(=O)C(=O)NCC(=O)NCc2ccccc2)NC(=O)[C@@H]2[C@H]3[C@@H](CN2C1=O)C3(C)C	2000 nM		89 nM	
C=CCNC(=O)C(=O)[C@@H]1CCCCCCCCC[C@H](NC(=O)N[C@H](C(=O)C2CC2)C(C)C)C(=O)N2CC3C([C@H]2C(=O)N1)C3(C)C (single isomer, unassigned)	480 nM		20 nM	Activity (Rattus norvegicus): Not Active
CCCNC(=O)C(=O)[C@@H]1CCCCCCCCC[C@H](NC(=O)N[C@H](CN(C)S(=O)(=O)c2cccs2)C(C)(C)C)C(=O)N2CC3C([C@H]2C(=O)N1)C3(C)C (single isomer, unassigned)			14 nM	
C=CCNC(=O)C(=O)[C@@H]1CCCCCCCCC[C@H](NC(=O)N[C@H](CN(C)S(=O)(=O)c2cccs2)C(C)(C)C)C(=O)N2CC3C([C@H]2C(=O)N1)C3(C)C (single isomer, unassigned)		1.26 µM·h	5 nM	
C=CCNC(=O)C(=O)[C@@H]1CCCCCCCCC[C@H](NC(=O)N[C@H](CN(C)S(=O)(=O)N(C)C)C(C)(C)C)C(=O)N2C[C@@H]3[C@H]([C@H]2C(=O)N1)C3(C)C	60 nM		13 nM	AUC(0-t) at 6 h [4]: 1.04 µM·h
C=CCCCC[C@H](NC(=O)[C@@H]1[C@H]2[C@@H](CN1C(=O)[C@H](CCCCC=C)NC(=O)OC(C)(C)C)C2(C)C)C(=O)C(N)=O			250 nM	
C=CCNC(=O)C(=O)[C@@H]1CCCCCCCCC[C@H](NC(=O)N[C@H](CN(C)S(C)(=O)=O)C(C)(C)C)C(=O)N2C[C@@H]3[C@H]([C@H]2C(=O)N1)C3(C)C	55 nM	0.36 µM·h	3 nM	
